Experimental data reported in ChEMBL document CHEMBL1759921, “N5-phosphonoacetyl-L-ornithine (PALO): a convenient synthesis and investigation of influence on regulation of amino acid biosynthetic genes in Saccharomyces cerevisiae” (Bioorg Med Chem Lett, 2011).
Activity calls are given as the source filed them. The rule behind the calls is not given here.

How the values were obtained:
Type in all cases: functional, organism-based
Saccharomyces cerevisiae [1] = assay: Decrease in ARG5,6 mRNA level in Saccharomyces cerevisiae BY4741 at 1 mg/ml by Northern blot analysis relative to control
Procedure, shortened: (§1)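 BY4741 inoculated from a saturated culture (30 °C, YPD) into minimal medium with leucine, methionine, uracil and histidine. Treatments were added at inoculation: 15 µM PALO in 50 mM potassium phosphate pH 6.8, buffer alone (untreated), 1 mg/mL L-arginine, or both. Cells grown at 30 °C and harvested at mid-log (OD600 0.4–0.6). mRNA measured by quantitative northern blot, normalized to SCR1; mean of three replicates.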

Saccharomyces cerevisiae [2] = assay: Decrease in CPA1 mRNA level in Saccharomyces cerevisiae BY4741 at 1 mg/ml by Northern blot analysis relative to control; procedure, shortened: as §1
Saccharomyces cerevisiae [3] = assay: Decrease in TRP5 mRNA level in Saccharomyces cerevisiae BY4741 at 1 mg/ml by Northern blot analysis relative to control; procedure, shortened: as §1
Saccharomyces cerevisiae [4] = assay: Decrease in TAP-tagged ARG5,6 protein level in Saccharomyces cerevisiae YSC1178-7500224 at 1 mg/ml by Western blotting analysis relative to control
Procedure, shortened: (§2)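 TAP-tagged strains (BY4741 background, untagged BY4741 as control) were grown from a saturated culture in supplemented minimal medium. At inoculation they received 15 µM PALO in 50 mM potassium phosphate pH 6.8, buffer alone, 1 mg/mL L-arginine, or both. Cells grown at 30 °C and harvested at OD600 0.4–0.6. Extracts were western blotted with anti-TAP antibody, with Coomassie-stained duplicate gels as loading controls. Band intensity was quantified.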

Saccharomyces cerevisiae [5] = assay: Decrease in TAP-tagged CPA1 protein level in Saccharomyces cerevisiae YSC1178-7502950 at 1 mg/ml by Western blotting analysis relative to control; procedure, shortened: as §2
Saccharomyces cerevisiae [6] = assay: Decrease in TAP-tagged TRP5 protein level in Saccharomyces cerevisiae YSC1178-7500415 at 1 mg/ml by Western blotting analysis relative to control; procedure, shortened: as §2
Saccharomyces cerevisiae [7] = assay: Increase in ARG5,6 mRNA level in Saccharomyces cerevisiae BY4741 at 15 uM by Northern blot analysis relative to control; procedure, shortened: as §1
Saccharomyces cerevisiae [8] = assay: Increase in CPA1 mRNA level in Saccharomyces cerevisiae BY4741 at 15 uM by Northern blot analysis relative to control; procedure, shortened: as §1
Saccharomyces cerevisiae [9] = assay: Increase in TRP5 mRNA level in Saccharomyces cerevisiae BY4741 at 15 uM by Northern blot analysis relative to control; procedure, shortened: as §1
Saccharomyces cerevisiae [10] = assay: Decrease in ARG5,6 mRNA level in Saccharomyces cerevisiae BY4741 at 15 uM by Northern blot analysis in presence of arginine relative to control; procedure, shortened: as §1
Saccharomyces cerevisiae [11] = assay: Decrease in CPA1 mRNA level in Saccharomyces cerevisiae BY4741 at 15 uM by Northern blot analysis in presence of arginine relative to control; procedure, shortened: as §1
Saccharomyces cerevisiae [12] = assay: Decrease in TRP5 mRNA level in Saccharomyces cerevisiae BY4741 at 15 uM by Northern blot analysis in presence of arginine relative to control; procedure, shortened: as §1
Saccharomyces cerevisiae [13] = assay: Increase in TAP-tagged ARG5,6 protein level in Saccharomyces cerevisiae YSC1178-7500224 at 15 uM by Western blotting analysis relative to control; procedure, shortened: as §2
Saccharomyces cerevisiae [14] = assay: Increase in TAP-tagged CPA1 protein level in Saccharomyces cerevisiae YSC1178-7502950 at 15 uM by Western blotting analysis relative to control; procedure, shortened: as §2
Saccharomyces cerevisiae [15] = assay: Increase in TAP-tagged TRP5 protein level in Saccharomyces cerevisiae YSC1178-7500415 at 15 uM by Western blotting analysis relative to control; procedure, shortened: as §2
Saccharomyces cerevisiae [16] = assay: Decrease in TAP-tagged ARG5,6 protein level in Saccharomyces cerevisiae YSC1178-7500224 at 15 uM by Western blotting analysis in presence of arginine relative to control; procedure, shortened: as §2
Saccharomyces cerevisiae [17] = assay: Decrease in TAP-tagged CPA1 protein level in Saccharomyces cerevisiae YSC1178-7502950 at 15 uM by Western blotting analysis in presence of arginine relative to control; procedure, shortened: as §2
Saccharomyces cerevisiae [18] = assay: Decrease in TAP-tagged TRP5 protein level in Saccharomyces cerevisiae YSC1178-7500415 at 15 uM by Western blotting analysis in presence of arginine relative to control; procedure, shortened: as §2
Saccharomyces cerevisiae [19] = assay: Effect on growth rate in Saccharomyces cerevisiae BY4741
Procedure, shortened: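 Growth followed at 30 °C in nitrogen-limiting medium: 2% dextrose, 1 mM ammonium sulfate, 100 µM potassium phosphate pH 6.8, and 10 µg/mL each of leucine, methionine, uracil and histidine.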

| Structure (SMILES) | Activity (Saccharomyces cerevisiae [1]) | Activity (Saccharomyces cerevisiae [2]) | Activity (Saccharomyces cerevisiae [3]) | Activity (Saccharomyces cerevisiae [4]) | Activity (Saccharomyces cerevisiae [5]) | Activity (Saccharomyces cerevisiae [6]) | Activity (Saccharomyces cerevisiae [7]) | Activity (Saccharomyces cerevisiae [8]) | Activity (Saccharomyces cerevisiae [9]) | Activity (Saccharomyces cerevisiae [10]) | Activity (Saccharomyces cerevisiae [11]) | Activity (Saccharomyces cerevisiae [12]) | Activity (Saccharomyces cerevisiae [13]) | Activity (Saccharomyces cerevisiae [14]) | Activity (Saccharomyces cerevisiae [15]) | Activity (Saccharomyces cerevisiae [16]) | Activity (Saccharomyces cerevisiae [17]) | Activity (Saccharomyces cerevisiae [18]) | Activity (Saccharomyces cerevisiae [19]) |
| --- | --- | --- | --- | --- | --- | --- | --- | --- | --- | --- | --- | --- | --- | --- | --- | --- | --- | --- | --- |
| N=C(N)NCCC[C@H](N)C(=O)O | Active | Active | inactive | Active | Active | inactive | – | – | – | – | – | – | – | – | – | – | – | – | – |
| N[C@@H](CCCNC(=O)CP(=O)(O)O)C(=O)O | – | – | – | – | – | – | inactive | inactive | inactive | Active | Active | inactive | inactive | inactive | inactive | Active | Active | inactive | inactive |
